The source made the active and inactive calls. The calls are words filed in the database; no cut-off is given here.
Key:
[1] = molecular target: T1, Androgen receptor/Baculoviral IAP repeat-containing protein 2 (Homo sapiens, UniProt P10275+Q13490); assay: Induction of AR/cIAP1 interaction in human VCaP cells assessed as ubiquitin proteasome system mediated androgen receptor protein degradation by measuring reduction in DHT-stimulated TMPRSS2 mRNA expression at 3 uM after 24 hrs by qPCR analysis; format: cell-based
T1 sequence (P10275 whole entry, looked up): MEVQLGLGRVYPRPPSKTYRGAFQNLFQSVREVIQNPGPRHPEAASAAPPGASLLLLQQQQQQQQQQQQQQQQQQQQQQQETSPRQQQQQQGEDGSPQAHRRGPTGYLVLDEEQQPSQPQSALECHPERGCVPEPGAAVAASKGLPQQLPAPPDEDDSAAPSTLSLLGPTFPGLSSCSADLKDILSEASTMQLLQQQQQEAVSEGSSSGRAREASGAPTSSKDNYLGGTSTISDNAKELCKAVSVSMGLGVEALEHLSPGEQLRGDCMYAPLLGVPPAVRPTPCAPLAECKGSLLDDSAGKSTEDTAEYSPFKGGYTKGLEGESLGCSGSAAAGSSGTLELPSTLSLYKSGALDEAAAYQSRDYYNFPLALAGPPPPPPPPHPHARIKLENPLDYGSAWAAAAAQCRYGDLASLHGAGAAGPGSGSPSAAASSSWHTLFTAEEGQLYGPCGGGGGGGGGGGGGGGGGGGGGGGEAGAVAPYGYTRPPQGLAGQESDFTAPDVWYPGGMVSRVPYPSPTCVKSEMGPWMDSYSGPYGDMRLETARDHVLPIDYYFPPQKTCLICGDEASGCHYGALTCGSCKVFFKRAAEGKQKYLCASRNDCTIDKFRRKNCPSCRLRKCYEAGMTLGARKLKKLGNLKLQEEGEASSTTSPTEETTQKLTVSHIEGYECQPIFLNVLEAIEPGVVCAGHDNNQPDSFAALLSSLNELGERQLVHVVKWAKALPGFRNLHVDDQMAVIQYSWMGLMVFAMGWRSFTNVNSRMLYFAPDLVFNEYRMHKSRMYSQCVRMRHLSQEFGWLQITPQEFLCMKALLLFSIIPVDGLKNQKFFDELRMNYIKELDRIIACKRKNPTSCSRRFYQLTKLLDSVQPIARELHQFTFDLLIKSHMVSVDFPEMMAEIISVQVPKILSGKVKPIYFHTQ
T1 sequence (Q13490 whole entry, looked up): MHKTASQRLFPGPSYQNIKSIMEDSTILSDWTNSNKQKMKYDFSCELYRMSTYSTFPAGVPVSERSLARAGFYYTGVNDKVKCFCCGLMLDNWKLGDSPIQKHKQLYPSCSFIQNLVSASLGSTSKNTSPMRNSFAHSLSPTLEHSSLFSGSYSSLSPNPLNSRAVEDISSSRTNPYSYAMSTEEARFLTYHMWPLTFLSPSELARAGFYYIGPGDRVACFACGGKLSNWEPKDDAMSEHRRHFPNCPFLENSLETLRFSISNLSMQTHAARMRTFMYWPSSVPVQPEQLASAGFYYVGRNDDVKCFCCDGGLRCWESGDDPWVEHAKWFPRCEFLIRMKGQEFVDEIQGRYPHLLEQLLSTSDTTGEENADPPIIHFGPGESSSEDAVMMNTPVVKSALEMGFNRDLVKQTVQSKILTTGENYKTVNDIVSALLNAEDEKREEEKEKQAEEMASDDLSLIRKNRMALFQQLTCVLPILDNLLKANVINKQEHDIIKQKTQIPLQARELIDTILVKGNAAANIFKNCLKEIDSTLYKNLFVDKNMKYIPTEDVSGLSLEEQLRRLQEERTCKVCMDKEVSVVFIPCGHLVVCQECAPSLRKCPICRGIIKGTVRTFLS
Procedure, shortened: (§1)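 VCaP cells were held 2 days in phenol red-free RPMI + 5% charcoal-stripped FBS, then given 1 nM DHT with or without 3 μM compound for 24 h. RNA was isolated and cDNA made from 1 μg with oligo-dT. qPCR used the comparative Ct method, with values relative to vehicle = 1. Means ± SD, n = 3.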

VCaP [2] = assay: Induction of apoptosis in human VCaP cells assessed as viable cells at 3 uM in presence of pan-caspase inhibitor zVAD-FMK after 24 hrs by Annexin V-FITC/propidium iodide staining-based flow cytometry (reference value: 98.9%); format: functional; settings: read-out: Activity
A549 [3] = assay: Cytotoxicity against human A549 cells at 100 uM after 6 hrs by WST-8 assay; format: functional, cell-based
Procedure, shortened: (§2)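 WST-8 viability read at 450 nm after 6 h exposure to 100 μM compound. Reagent incubated 0.5 h at 37 °C. A549 and PC-3 were kept in RPMI-1640 + 10% FBS; HT1080 in DMEM + 10% FBS.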

[4] = molecular target: T1, Androgen receptor/Baculoviral IAP repeat-containing protein 2; assay: Induction of AR/cIAP1 interaction in human VCaP cells assessed as ubiquitin proteasome system mediated androgen receptor protein degradation at 3 uM in presence of proteasome inhibitor MG132 after 6 hrs by Western blot analysis; format: cell-based
Procedure, shortened: (§3)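 22Rv1 or VCaP cells were given 3 μM degrader with or without 10 μM proteasome inhibitor over a time course. AR was detected by Western blot (SDS lysis, BCA normalization) and AR/GAPDH was normalized to vehicle as 100. Means ± SD, n = 3.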

[5] = molecular target: T1, Androgen receptor/Baculoviral IAP repeat-containing protein 2; assay: Induction of AR/cIAP1 interaction in human 22Rv1 cells assessed as ubiquitin proteasome system mediated androgen receptor protein degradation at 3 uM by Western blot analysis; format: cell-based; settings: TDE = time-dependent effect
Procedure, shortened: (§4)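 22Rv1 cells were treated with compound, or with separate ligands (30 μM or 3 μM each), for 6 h. Lysates in SDS buffer (0.1 M Tris pH 8.0, 1% SDS) were normalized by BCA, run on SDS-PAGE and immunoblotted. AR/GAPDH ratio was normalized to vehicle as 100. DC50 is the concentration giving 50% AR reduction; means ± SD, n = 3; t-test against vehicle.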

VCaP [6] = assay: Induction of apoptosis in human VCaP cells assessed as viable cells at 3 uM after 24 hrs by Annexin V-FITC/propidium iodide staining-based flow cytometry (reference value: 98.9%); format: functional; settings: read-out: Activity
[7] = molecular target: T1, Androgen receptor/Baculoviral IAP repeat-containing protein 2; assay: Induction of AR/cIAP1 interaction in human 22Rv1 cells assessed as ubiquitin proteasome system mediated androgen receptor protein degradation at 3 uM after 6 hrs by Western blot analysis; format: cell-based; procedure, shortened: as §4
VCaP [8] = assay: Induction of apoptosis in human VCaP cells assessed as necrotic cells at 3 uM in presence of pan-caspase inhibitor zVAD-FMK after 24 hrs by Annexin V-FITC/propidium iodide staining-based flow cytometry (reference value: 0.5%); format: functional
VCaP [9] = assay: Induction of apoptosis in human VCaP cells assessed as late apoptotic cells at 3 uM after 24 hrs by Annexin V-FITC/propidium iodide staining-based flow cytometry (reference value: 0.1%); format: functional
VCaP [10] = assay: Cytotoxicity against human VCaP cells at 3 uM after 48 hrs by WST-8 assay; format: functional, cell-based
Procedure, shortened: (§5)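 Seeded at 5 × 10^3 cells/well; compound added after 24 h and incubated 48 h. WST-8 reagent then added for 0.5 h at 37 °C, 5% CO2, with absorbance read at 450 nm. A549, PC-3, LNCaP and VCaP were kept in RPMI-1640 + 10% FBS; HT1080 in DMEM + 10% FBS. Means ± SD, n = 3; Student's t-test against vehicle.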

A549 [11] = assay: Cytotoxicity against human A549 cells at 3 uM after 48 hrs by WST-8 assay; format: functional, cell-based; procedure, shortened: as §5
VCaP [12] = assay: Induction of morphological changes in human VCaP cells at 3 uM after 24 hrs by phase contrast microscopic analysis; format: functional, cell-based
Procedure, shortened: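 VCaP cells were treated 24 h with 3 μM compound and imaged by phase-contrast microscopy.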

VCaP [13] = assay: Induction of apoptosis in human VCaP cells assessed as early apoptotic cells at 3 uM in presence of pan-caspase inhibitor zVAD-FMK after 24 hrs by Annexin V-FITC/propidium iodide staining-based flow cytometry (reference value: 0.5%); format: functional
[14] = molecular target: T1, Androgen receptor/Baculoviral IAP repeat-containing protein 2; assay: Induction of AR/cIAP1 interaction in human VCaP cells assessed as ubiquitin proteasome system mediated androgen receptor protein degradation by measuring reduction in DHT-stimulated KLK2 mRNA expression at 3 uM after 24 hrs by qPCR analysis; format: cell-based; procedure, shortened: as §1
PC-3 [15] = assay: Cytotoxicity against human PC3 cells at 3 uM after 48 hrs by WST-8 assay; format: functional, cell-based; procedure, shortened: as §5
[16] = molecular target: T1, Androgen receptor/Baculoviral IAP repeat-containing protein 2; assay: Induction of AR/cIAP1 interaction in human VCaP cells assessed as ubiquitin proteasome system mediated androgen receptor protein degradation by measuring reduction in DHT-stimulated PSA mRNA expression at 3 uM after 24 hrs by qPCR analysis; format: cell-based; procedure, shortened: as §1
LNCaP = assay: Cytotoxicity against human LNCAP cells expressing androgen receptor at 3 uM after 48 hrs by WST-8 assay; format: functional, cell-based; procedure, shortened: as §5
HT-1080 [17] = assay: Cytotoxicity against human HT1080 cells at 100 uM after 6 hrs by WST-8 assay; format: functional, cell-based; procedure, shortened: as §2
VCaP [18] = assay: Induction of apoptosis in human VCaP cells assessed as caspase-3 activation at 3 uM in presence of proteasome inhibitor MG132 after 9 hrs by Western blot method; format: functional, cell-based
Procedure, shortened: (§6)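 VCaP cells were incubated 9 h with 3 μM compound and/or 10 μM proteasome inhibitor. Apoptotic markers were assessed by Western blot.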

VCaP [19] = assay: Induction of apoptosis in human VCaP cells assessed as increase in cleaved PARP levels at 1 to 3 uM in presence of pan-caspase inhibitor zVAD-FMK after 24 hrs by Western blot analysis; format: functional, cell-based
Procedure, shortened: (§7)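 VCaP cells were treated 24 h with compound, or with 3 μM compound plus graded pan-caspase inhibitor. Cleaved caspase-3 and cleaved PARP were detected by Western blot of SDS lysates normalized by BCA.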

VCaP [20] = assay: Induction of apoptosis in human VCaP cells assessed as necrotic cells at 3 uM after 24 hrs by Annexin V-FITC/propidium iodide staining-based flow cytometry (reference value: 0.5%); format: functional
HT-1080 [21] = assay: Cytotoxicity against human HT1080 cells at 3 uM after 48 hrs by WST-8 assay; format: functional, cell-based; procedure, shortened: as §5
VCaP [22] = assay: Induction of apoptosis in human VCaP cells assessed as caspase-3 activation at 1 to 3 uM in presence of pan-caspase inhibitor zVAD-FMK after 24 hrs by Western blot analysis; format: functional, cell-based; procedure, shortened: as §7
VCaP [23] = assay: Induction of apoptosis in human VCaP cells assessed as early apoptotic cells at 3 uM after 24 hrs by Annexin V-FITC/propidium iodide staining-based flow cytometry (reference value: 0.5%); format: functional
VCaP [24] = assay: Induction of apoptosis in human VCaP cells assessed as late apoptotic cells at 3 uM in presence of pan-caspase inhibitor zVAD-FMK after 24 hrs by Annexin V-FITC/propidium iodide staining-based flow cytometry (reference value: 0.1%); format: functional
[25] = molecular target: T1, Androgen receptor/Baculoviral IAP repeat-containing protein 2; assay: Induction of AR/cIAP1 interaction in human VCaP cells assessed as ubiquitin proteasome system mediated androgen receptor protein degradation by measuring reduction in DHT-stimulated NKX3.1 mRNA expression at 3 uM after 24 hrs by qPCR analysis; format: cell-based; procedure, shortened: as §1
PC-3 [26] = assay: Cytotoxicity against human PC3 cells at 100 uM after 6 hrs by WST-8 assay; format: functional, cell-based; procedure, shortened: as §2
VCaP [27] = assay: Induction of apoptosis in human VCaP cells assessed as caspase-3 activation at 1 to 3 uM after 24 hrs by Western blot analysis; format: functional, cell-based; procedure, shortened: as §7
VCaP [28] = assay: Induction of apoptosis in human VCaP cells assessed as increase in cleaved PARP levels at 1 to 3 uM after 24 hrs by Western blot method; format: functional, cell-based; procedure, shortened: as §7
[29] = molecular target: T1, Androgen receptor/Baculoviral IAP repeat-containing protein 2; assay: Induction of AR/cIAP1 interaction in human 22Rv1 cells assessed as ubiquitin proteasome system mediated androgen receptor protein degradation at 3 uM in presence of proteasome inhibitor MG132 after 6 hrs by Western blot analysis; format: cell-based; procedure, shortened: as §3
VCaP [30] = assay: Induction of apoptosis in human VCaP cells assessed as increase in cleaved PARP levels at 3 uM in presence of proteasome inhibitor MG132 after 9 hrs by Western blot method; format: functional, cell-based; procedure, shortened: as §6
[31] = molecular target: T1, Androgen receptor/Baculoviral IAP repeat-containing protein 2; assay: Induction of AR/cIAP1 interaction in human 22Rv1 cells assessed as ubiquitin proteasome system mediated androgen receptor protein degradation at 1 to 3 uM after 6 hrs by Western blot analysis; format: cell-based; procedure, shortened: as §4

CN[C@@H](C)C(=O)N[C@H](C(=O)N1CCC[C@H]1c1nc(C(=O)c2cccc(OCCOCCOCCOCCOc3ccc(Cn4c(C)c(C#N)c(-c5ccc(C#N)cc5)c4C)cc3)c2)cs1)C1CCCCC1
Activity [1]: Active | viability at 3 µM (VCaP [2]): 96.8% | Activity (A549 [3]): Active | Activity [4]: inactive | Activity [5]: Tde | viability at 3 µM (VCaP [6]): 87.7% | Activity [7]: Active | Activity (VCaP [8]): 1.1% | Activity (VCaP [9]): 0.4% | Activity (VCaP [10]): Active | Activity (A549 [11]): inactive | Activity (VCaP [12]): Active | Activity (VCaP [13]): 1.5% | Activity [14]: Active | Activity (PC-3 [15]): inactive | Activity [16]: Active | Activity (LNCaP): Active | Activity (HT-1080 [17]): Active | Activity (VCaP [18]): inactive | Activity (VCaP [19]): inactive | Activity (VCaP [20]): 0.3% | Activity (HT-1080 [21]): inactive | Activity (VCaP [22]): inactive | Activity (VCaP [23]): 11.6% | Activity (VCaP [24]): 0.6% | Activity [25]: Active | Activity (PC-3 [26]): Active | Activity (VCaP [27]): Active | Activity (VCaP [28]): Active | Activity [29]: inactive | Activity (VCaP [30]): inactive | Activity [31]: Active
